# Assay results of several laboratories.
# Target: MAP/microtubule affinity-regulating kinase 4 (MARK4, Homo sapiens, UniProt Q96L34)
# Residues used in one study (Q96L34 1-752): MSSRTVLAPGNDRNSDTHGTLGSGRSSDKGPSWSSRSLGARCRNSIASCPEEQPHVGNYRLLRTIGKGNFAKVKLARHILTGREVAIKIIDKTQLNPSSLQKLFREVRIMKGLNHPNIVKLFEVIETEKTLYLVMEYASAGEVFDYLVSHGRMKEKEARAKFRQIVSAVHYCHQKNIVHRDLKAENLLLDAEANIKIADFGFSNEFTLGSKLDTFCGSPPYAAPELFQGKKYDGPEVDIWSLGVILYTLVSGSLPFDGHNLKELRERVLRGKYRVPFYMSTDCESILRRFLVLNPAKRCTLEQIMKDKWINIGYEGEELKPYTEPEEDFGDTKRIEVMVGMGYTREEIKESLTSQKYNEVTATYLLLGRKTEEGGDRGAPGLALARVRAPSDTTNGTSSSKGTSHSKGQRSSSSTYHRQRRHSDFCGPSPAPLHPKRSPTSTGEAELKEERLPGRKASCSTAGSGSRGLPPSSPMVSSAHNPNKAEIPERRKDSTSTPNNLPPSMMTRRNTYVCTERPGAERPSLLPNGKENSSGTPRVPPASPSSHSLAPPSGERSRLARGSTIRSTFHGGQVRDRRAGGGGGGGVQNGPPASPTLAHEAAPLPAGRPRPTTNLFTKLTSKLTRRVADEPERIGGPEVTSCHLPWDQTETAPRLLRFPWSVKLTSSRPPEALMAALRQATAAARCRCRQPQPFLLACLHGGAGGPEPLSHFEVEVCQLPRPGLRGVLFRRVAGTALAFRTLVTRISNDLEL
SMILES,read-out,mode,technique,tested at,quantity,result
C[C@H]1CCN(c2nccc(-c3cnn4ncccc34)n2)C1,binding,,,1 µM,remaining binding,100%
NS(=O)(=O)c1ccc(CNc2nc(Nc3cccc(NC(=O)N4CCCC4)c3)ncc2Br)cc1,enzyme activity,inhibitor,radiometric,1 µM,remaining activity,42%
COc1cc(Nc2cnc(C#N)c(O[C@H](C)CN(C)C)n2)ncc1-c1cnn(C)c1,enzyme activity,inhibitor,radiometric,10 µM,remaining activity,83%
CN1CC(Oc2cnc(C#N)cc2-c2ccn3nc(NC(=O)C4CC4)cc3c2)C1,enzyme activity,inhibitor,,1 µM,inhibition,8%
COc1ccc2c(c1)O[C@@H](c1ccc(OC)c(OC)c1)C[C@H]2NC(=O)C1(c2ccc3c(c2)OC(F)(F)O3)CC1,cell-free assay,,competition with immobilised ligand,1 µM,remaining binding,92%
Cc1nn(CC(F)(F)F)cc1Nc1nccc(NCCc2cnc[nH]2)n1,enzyme activity,inhibitor,radiometric,1 µM,remaining activity,99%
COc1cc2ncnc(Nc3ccc(Oc4ccccc4)c(C)c3C)c2cc1OC,enzyme activity,inhibitor,,1 µM,inhibition,-1%
O=C(NCCCNc1ccnc(Nc2cccc(NC(=O)N3CCCC3)c2)n1)C1CCC1,enzyme activity,inhibitor,radiometric,1 µM,remaining activity,85%
FC(F)(F)Oc1cccc(-c2cnc3ccc(-c4ccncc4)nn23)c1,enzyme activity,inhibitor,radiometric,5 µM,activity vs control,93%
C[C@@H](c1cccc(C#N)c1)n1cc(Cl)cc(C(N)=O)c1=N,cell-free assay,,competition with immobilised ligand,1 µM,remaining binding,100%
Cc1nn(CC(F)(F)F)cc1Nc1ncc(C2CC2)c(NCc2ccc(S(N)(=O)=O)cc2)n1,enzyme activity,inhibitor,radiometric,1 µM,remaining activity,110%
O=C(O)[C@H]1[C@H](Cn2nnc3ccccc3c2=O)CC[C@@H]1C(=O)c1ccc(OCCC2CCOCC2)cc1,cell-free assay,,competition with immobilised ligand,1 µM,remaining binding,96%
O=C1Nc2ccc(Cl)cc2C1=Cc1cc(Cl)c(O)c(Cl)c1,cell-free assay,,,0.5 µM,remaining signal,78.4%
NS(=O)(=O)c1cc(NC(=O)Cc2ccccc2)ccc1Oc1cccc(Cl)c1,cell-free assay,,competition with immobilised ligand,1 µM,remaining binding,100%
NS(=O)(=O)c1ccc(CNc2nc(Nc3cccc(CN4CCOCC4)c3)ncc2C2CC2)cc1,enzyme activity,inhibitor,radiometric,1 µM,remaining activity,98%
O=C(N[C@H]1CCCCC/C=C\C2C[C@@]2(C(=O)O)NC(=O)[C@@H]2C[C@@H](Oc3ccncc3)CN2C1=O)OC1CCCC1 (stereo partly shown),binding,,competition with immobilised ligand,1 µM,remaining binding,100%
COc1cc(Nc2c(C#N)cnc3cc(OCCCN4CCN(C)CC4)c(OC)cc23)c(Cl)cc1Cl,cell-free assay,,,0.5 µM,remaining signal,60.6%
NS(=O)(=O)c1ccc(CNc2nc(Nc3cccc(CN4CCOCC4)c3)ncc2Br)cc1,enzyme activity,inhibitor,radiometric,1 µM,remaining activity,61%
O=C(Nc1cnn(-c2csc(C(=O)NC3COC3)c2)c1)Nc1ccccc1Cl,enzyme activity,inhibitor,,5 µM,remaining activity,108%
CC(=O)N1CCC(c2ccc(C(=O)NC(=N)N)cc2C(F)(F)F)CC1,cell-free assay,,competition with immobilised ligand,1 µM,remaining binding,100%
O=C1NC(=O)c2cc(Nc3ccc(F)cc3)c(Nc3ccc(F)cc3)cc21,cell-free assay,,,0.5 µM,remaining signal,98.2%
c1cc(CN2CCOCC2)cc(Nc2nccc(NCCc3cnc[nH]3)n2)c1,enzyme activity,inhibitor,radiometric,1 µM,remaining activity,68%
CCCOc1ccc([C@@H]2[C@@H](C(=O)O)[C@H](c3ccc4c(c3)OCO4)CN2CC(=O)Nc2c(CC)cccc2CC)cc1,cell-free assay,,competition with immobilised ligand,1 µM,remaining binding,100%
O=C(NCCCNc1nc(Nc2cccc(NC(=O)N3CCCC3)c2)ncc1C1CC1)C1CCC1,enzyme activity,inhibitor,radiometric,1 µM,remaining activity,7%
CCCCN(CCCC)C(=O)CN1C[C@@H](c2cc(OC)c3c(c2)OCO3)[C@H](C(=O)O)[C@H]1CC(C)(C)CCC,cell-free assay,,competition with immobilised ligand,1 µM,remaining binding,93%
